Results from ChEMBL document CHEMBL4431310, “Characterization and in vitro activity of a branched peptide boronic acid that interacts with HIV-1 RRE RNA” (Bioorg Med Chem, 2016).
Calls of active or inactive are those of the source. The calls are words filed in the database; no cut-off is given here. *1 amine or outer side, *2 acyl side, *3 side chain or, on linkers, in order; H or OH if unused. Where a SMILES comes first, the peptide text is derived from it. Side-chain parts run from the residue outwards. [ ]: non-standard residue; d: D form. The star is where a group is joined. X4 = NCCCC[C@H](NC(=O)[C@@H](N)CCCCNC(=O)c1ccc(B(O)O)cc1)C(=O)N[C@@H](Cc1ccc(B(O)O)cc1)C(=O)*; X1 = N[C@@H](Cc1ccc(B(O)O)cc1)C(=O)N[C@@H](Cc1ccc(O)cc1)C(=O)N[C@@H](Cc1ccc(B(O)O)cc1)C(=O)*; X2 = NCCCC[C@H](NC(=O)[C@@H](N)CCCCN)C(=O)N[C@@H](CCCCNC(=O)c1ccc(B(O)O)cc1)C(=O)*; X3 = NCCCC[C@H](N)C(=O)N[C@@H](CCCCNC(=O)c1ccc(B(O)O)cc1)C(=O)*; Phe(4-B(OH)2) = N[C@@H](Cc1ccc(B(O)O)cc1)C(=O)O; Benzoyl(4-B(OH)2) = O=C(c1ccc(B(O)O)cc1)*; εLys = N[C@@H](CCCCN[*:1])C(=O)[*:2]

Tests used:
[1] = target: Rev responsive element (RRE) RNA; experiment: Binding affinity to HIV-1 RRE 2B RNA measured after 4 hrs by dot blot assay; type: nucleic-acid assay, Human immunodeficiency virus 1
Method in brief: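 RNA at 0.4 nM titrated with peptide 0.001–100 µM for 4 h at rt, filtered through nitrocellulose, washed twice, imaged by phosphorimaging. Kd from four-parameter logistic fit of densitometry; triplicate, SD reported.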

[2] = tested on: Human immunodeficiency virus 1; experiment: Antiviral activity against HIV-1 NL4-3 infected monkey 5BD.1 cells assessed as reduction in p24 production at 10 uM measured over 24 hrs by p24 ELISA; type: functional
[3] = tested on: Human immunodeficiency virus 1; experiment: Antiviral activity against HIV-1 NL4-3 infected in human U87 cells expressing CD4.CXCR4 assessed as inhibition of p24 production at 10 uM measured after 4 days by p24 ELISA; type: functional, organism-based
HeLa = experiment: Cytotoxicity in human HeLa cells assessed as cell viability at 100 nM to 10 uM measured over 24 hrs by MTT assay; type: cell-based; conditions: 0.1 µM
[4] = tested on: Human immunodeficiency virus 1; experiment: Antiviral activity against HIV-1 NL4-3 infected in human U87 cells expressing CD4.CXCR4 assessed as inhibition of p24 production measured after 4 days by p24 ELISA; type: functional, organism-based
[5] = tested on: Human immunodeficiency virus 1; experiment: Antiviral activity against HIV-1 NL4-3 infected in human U87 cells expressing CD4.CXCR4 assessed as inhibition of p24 production at 100 uM measured after 4 days by p24 ELISA; type: functional, organism-based
[6] = target: Rev responsive element (RRE) RNA; experiment: Binding affinity to HIV-1 RRE 2B RNA measured after 4 hrs by EMSA; type: nucleic-acid assay, Human immunodeficiency virus 1
[7] = Toxicity against human U87 cells expressing CD4.CXCR4 assessed as cell viability at 10 uM measured after 24 hrs by MTT assay; type: cell-based, U-87MG ATCC; conditions: read-out: Activity
[8] = target: Rev responsive element (RRE) RNA; experiment: Binding affinity to HIV-1 RRE 2B RNA in presence of 1000-fold excess tRNA; type: nucleic-acid assay, Human immunodeficiency virus 1
[9] = tested on: Rev responsive element (RRE) RNA; experiment: Selectivity ratio of Kd for HIV-1 RRE 2B RNA to Kd for HIV-1 RRE 2B RNA in presence of 1000-fold excess tRNA; type: nucleic-acid assay; conditions: Human immunodeficiency virus 1
[10] = Binding affinity to HIV-1 TAR RNA; design: species or system Human immunodeficiency virus 1
[11] = tested on: Rev responsive element (RRE) RNA; experiment: Binding affinity to HIV-1 RRE 2B RNA assessed as protection against RNase V1-mediated RRE 2B cleavage at G17 and C18 preincubated for 4 hrs followed by addition of RNase V1 measured after 10 mins by nuclease protection assay; type: nucleic-acid assay; conditions: Human immunodeficiency virus 1
Method in brief: (§1)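 5'-32P-labeled RRE IIB (10 nM) mixed with unlabeled RRE IIB (200 nM), heated to 95 °C for 3 min and snap-cooled. Incubated with peptide (up to 20 µM) on ice for 4 h in 10 mM Tris pH 7, 100 mM KCl, 10 mM MgCl2. Digested on ice with RNase V1 (0.002 U, 10 min), RNase T1 (1 U, 1 h) or RNase A (20 ng, 1 h). Stopped with inactivation/precipitation buffer, run on 12% urea PAGE, read by autoradiography against an alkaline hydrolysis ladder.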

[12] = tested on: Rev responsive element (RRE) RNA; experiment: Binding affinity to HIV-1 RRE 2B RNA assessed as protection against RNase A-mediated RRE 2B cleavage at C21 and U24 preincubated for 4 hrs followed by addition of RNase A measured up to 20 uM after 1 hr by nuclease protection assay; type: nucleic-acid assay; conditions: Human immunodeficiency virus 1; method in brief: as §1
[13] = tested on: Rev responsive element (RRE) RNA; experiment: Binding affinity to HIV-1 RRE 2B RNA assessed as protection against RNase T1-mediated RRE 2B cleavage preincubated for 4 hrs followed by addition of RNase T1 measured up to 20 uM after 1 hr by nuclease protection assay; type: nucleic-acid assay; conditions: Human immunodeficiency virus 1; method in brief: as §1
[14] = tested on: Rev responsive element (RRE) RNA; experiment: Binding affinity to HIV-1 RRE 2B RNA assessed as protection against RNase A-mediated RRE 2B cleavage at U9 and G34 preincubated for 4 hrs followed by addition of RNase A at 20 uM measured after 1 hr by nuclease protection assay; type: nucleic-acid assay; conditions: Human immunodeficiency virus 1; method in brief: as §1
[15] = tested on: Rev responsive element (RRE) RNA; experiment: Binding affinity to HIV-1 RRE 2B RNA assessed as protection against RNase T1-mediated RRE 2B cleavage at G10 and G11 preincubated for 4 hrs followed by addition of RNase T1 at 20 uM measured after 1 hr by nuclease protection assay; type: nucleic-acid assay; conditions: Human immunodeficiency virus 1; method in brief: as §1
[16] = tested on: Rev responsive element (RRE) RNA; experiment: Binding affinity to HIV-1 RRE 2B RNA assessed as protection against RNase A-mediated RRE 2B cleavage at C33 of loop B preincubated for 4 hrs followed by addition of RNase A at 20 uM measured after 1 hr by nuclease protection assay; type: nucleic-acid assay; conditions: Human immunodeficiency virus 1; method in brief: as §1

Row | Compound | Kd [1] [µM] | inhibition [2] | inhibition [3] | other results
1 | NCCCC[C@H](NC(=O)[C@H](CC(N)=O)NC(=O)[C@H](CCCCNC(=O)[C@H](Cc1ccc(B(O)O)cc1)NC(=O)[C@H](Cc1ccc(O)cc1)NC(=O)[C@@H](N)Cc1ccc(B(O)O)cc1)NC(=O)[C@H](Cc1ccc(B(O)O)cc1)NC(=O)[C@H](Cc1ccc(O)cc1)NC(=O)[C@@H](N)Cc1ccc(B(O)O)cc1)C(=O)N[C@@H](CO)C(=O)N[C@@H](Cc1ccc(O)cc1)C(=O)O (H-[Phe(4-B(OH)2)]Y[Phe(4-B(OH)2)]K(X1)NKSY-OH) | 8.7 |  | Active | inhibition at 10 µM ([2]; Human immunodeficiency virus 1, NL4-3, in Primates): 70%; Activity (HeLa): Non-Toxic; inhibition [4]: Dose-dependent effect; IC50 ([4]; Human immunodeficiency virus 1, NL4-3, U-87 MG, 96 h): 5 µM; inhibition [5]: Active; Kd [6]: 4.6 µM; viability at 24 h, 10 µM [7]: > 80%; Kd [8]: 26.4 µM; Selectivity ratio [9]: 3; Kd [10]: 5.2 µM; Activity [11]: Dose-dependent effect; Activity [12]: Active; Activity [13]: inactive; Activity [14]: inactive; Activity [15]: inactive; Activity [16]: inactive
2 | Nc1ccn([C@@H]2CS[C@H](CO)O2)c(=O)n1 |  |  | Active | inhibition [5]: Active
3 | Cc1cn([C@H]2C[C@H](N=[N+]=[N-])[C@@H](CO)O2)c(=O)[nH]c1=O |  |  | Active | inhibition [5]: Active
4 | NCCCC[C@H](NC(=O)[C@H](CC(N)=O)NC(=O)[C@H](Cc1ccc(B(O)O)cc1)NC(=O)[C@H](Cc1ccc(O)cc1)NC(=O)[C@H](Cc1ccc(B(O)O)cc1)NC(=O)[C@H](Cc1ccc(B(O)O)cc1)NC(=O)[C@H](Cc1ccc(O)cc1)NC(=O)[C@@H](N)Cc1ccc(B(O)O)cc1)C(=O)N[C@@H](CO)C(=O)N[C@@H](Cc1ccc(O)cc1)C(=O)O (H-[Phe(4-B(OH)2)]Y[Phe(4-B(OH)2)][Phe(4-B(OH)2)]Y[Phe(4-B(OH)2)]NKSY-OH) | 27.2 |  |  | 
5 | CCc1c(C)nc2sc(C(N)=O)c(N)c2c1C |  | Active |  | 
6 | NCCCC[C@H](NC(=O)[C@H](Cc1ccc(O)cc1)NC(=O)[C@@H](N)CCCCNC(=O)c1ccc(B(O)O)cc1)C(=O)NCCCC[C@H](NC(=O)[C@H](CCCCN)NC(=O)[C@H](Cc1ccc(O)cc1)NC(=O)[C@@H](N)CCCCNC(=O)c1ccc(B(O)O)cc1)C(=O)N[C@@H](Cc1cnc[nH]1)C(=O)N[C@@H](CCCCN)C(=O)N[C@@H](CCCCN)C(=O)N[C@@H](Cc1ccc(O)cc1)C(=O)O (H-K(Benzoyl(4-B(OH)2))YKK([Lys-Tyr-εLys-Benzoyl(4-B(OH)2)])HKKY-OH) | 86.5 | Active | inactive | 

Now from value to compound, other results behind:

Row | Kd [1] [µM] | Compound | inhibition [2] | inhibition [3] | other results
7 | 1.4 | NCCCC[C@H](NC(=O)[C@H](CCCCN)NC(=O)[C@@H](N)Cc1c[nH]c2ccccc12)C(=O)NCCCC[C@H](NC(=O)[C@H](CCCCN)NC(=O)[C@H](CCCCN)NC(=O)[C@@H](N)Cc1c[nH]c2ccccc12)C(=O)N[C@@H](CCCCNC(=O)c1ccc(B(O)O)cc1)C(=O)N[C@@H](Cc1ccc(O)cc1)C(=O)N[C@@H](Cc1c[nH]c2ccccc12)C(=O)N[C@@H](Cc1ccc(O)cc1)C(=O)O (H-WKKK([Lys-Lys-Trp])K(Benzoyl(4-B(OH)2))YWY-OH) | Active | inactive | 
8 | 17.7 | NCCCC[C@H](NC(=O)[C@H](CC(N)=O)NC(=O)[C@H](CCCCN)NC(=O)[C@H](Cc1ccc(B(O)O)cc1)NC(=O)[C@H](Cc1ccc(O)cc1)NC(=O)[C@@H](N)Cc1ccc(B(O)O)cc1)C(=O)N[C@@H](CO)C(=O)N[C@@H](Cc1ccc(O)cc1)C(=O)O (H-[Phe(4-B(OH)2)]Y[Phe(4-B(OH)2)]KNKSY-OH) |  |  | 
9 | 26.8 | C[C@@H](O)[C@H](NC(=O)[C@H](Cc1ccc(B(O)O)cc1)NC(=O)[C@H](CCCCNC(=O)[C@H](CCCCNC(=O)c1ccc(B(O)O)cc1)NC(=O)[C@H](CCCCN)NC(=O)[C@@H](N)CCCCN)NC(=O)[C@H](CCCCNC(=O)c1ccc(B(O)O)cc1)NC(=O)[C@H](CCCCN)NC(=O)[C@@H](N)CCCCN)C(=O)N[C@@H](CO)C(=O)N[C@@H](Cc1ccc(O)cc1)C(=O)O (H-KKK(Benzoyl(4-B(OH)2))K(X2)[Phe(4-B(OH)2)]TSY-OH) | Active | inactive | 
10 | 58.4 | CC(C)C[C@H](NC(=O)[C@H](CCCCN)NC(=O)[C@H](CCCCNC(=O)[C@H](CCCCN)NC(=O)[C@H](CCCCNC(=O)c1ccc(B(O)O)cc1)NC(=O)[C@@H](N)CCCCN)NC(=O)[C@H](CCCCN)NC(=O)[C@H](CCCCNC(=O)c1ccc(B(O)O)cc1)NC(=O)[C@@H](N)CCCCN)C(=O)N[C@@H](CCCCN)C(=O)N[C@@H](Cc1ccc(O)cc1)C(=O)O (H-KK(Benzoyl(4-B(OH)2))KK([Lys-X3])KLKY-OH) | Active | inactive | 
11 | 27.2 | NCCCC[C@H](NC(=O)[C@H](CCCCN)NC(=O)[C@H](CCCCNC(=O)[C@H](Cc1ccccc1)NC(=O)[C@H](CCCCNC(=O)c1ccc(B(O)O)cc1)NC(=O)[C@@H](N)CCCCN)NC(=O)[C@H](Cc1ccccc1)NC(=O)[C@H](CCCCNC(=O)c1ccc(B(O)O)cc1)NC(=O)[C@@H](N)CCCCN)C(=O)N[C@@H](Cc1c[nH]c2ccccc12)C(=O)N[C@@H](Cc1ccc(O)cc1)C(=O)O (H-KK(Benzoyl(4-B(OH)2))FK([Phe-X3])KKWY-OH) | Active | inactive | 
12 | 28.5 | C[C@@H](O)[C@H](NC(=O)[C@@H]1CCCN1C(=O)[C@H](CCCCNC(=O)[C@H](CCCCN)NC(=O)[C@H](Cc1ccc(O)cc1)NC(=O)[C@@H](N)Cc1c[nH]c2ccccc12)NC(=O)[C@H](CCCCN)NC(=O)[C@H](Cc1ccc(O)cc1)NC(=O)[C@@H](N)Cc1c[nH]c2ccccc12)C(=O)N[C@@H](Cc1c[nH]c2ccccc12)C(=O)N[C@@H](Cc1ccc(O)cc1)C(=O)O (H-WYKK([Lys-Tyr-Trp])PTWY-OH) | Active | inactive | 
13 | 3.3 | NCCCC[C@H](NC(=O)[C@H](CCCCN)NC(=O)[C@H](CCCCNC(=O)c1ccc(B(O)O)cc1)NC(=O)[C@H](CCCCNC(=O)[C@H](Cc1ccc(B(O)O)cc1)NC(=O)[C@H](CCCCN)NC(=O)[C@@H](N)CCCCNC(=O)c1ccc(B(O)O)cc1)NC(=O)[C@H](Cc1ccc(B(O)O)cc1)NC(=O)[C@H](CCCCN)NC(=O)[C@@H](N)CCCCNC(=O)c1ccc(B(O)O)cc1)C(=O)N[C@@H](Cc1ccc(O)cc1)C(=O)O (H-K(Benzoyl(4-B(OH)2))K[Phe(4-B(OH)2)]K(X4)K(Benzoyl(4-B(OH)2))KKY-OH) | Active | inactive | 
14 | > 100 | N[C@@H](Cc1ccc(B(O)O)cc1)C(=O)N[C@@H](Cc1ccc(O)cc1)C(=O)N[C@@H](Cc1ccc(B(O)O)cc1)C(=O)NCCCC[C@H](NC(=O)[C@H](Cc1ccc(B(O)O)cc1)NC(=O)[C@H](Cc1ccc(O)cc1)NC(=O)[C@@H](N)Cc1ccc(B(O)O)cc1)C(=O)O |  |  | 
